PMC11047177 (ESMO Open, 2024)

Assay: Phase I study NCT03854227: DLTs and adverse events
Format: in vivo, human
Outline: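 Open-label, multicentre first-in-human trial in adults (ECOG 0–1) with advanced or metastatic tumours. Oral test compound, q.d. or b.i.d., on an empty stomach in continuous 28-day cycles. Part 1 started at 0.5 mg q.d., with escalation guided by a two-parameter Bayesian logistic regression model on cycle 1 DLTs. Part 2 ran at 6 mg q.d. AEs were graded by CTCAE 5.0 and summarised descriptively by dose level.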

[1] = Part 2 N = 26, 6 mg q.d., any grade
[2] = Part 2 N = 26, 6 mg q.d., grade ≥3
[3] = overall (part 1 + part 2), N=54

For `Cc1ncnc2c1ccn2[C@@H]1C[C@H](Oc2cc(C(F)F)c(F)c3c2CNCC3)[C@@H](O)[C@H]1O` [PF-06939999], the “TRAE Anemia” value (Part 1 N = 28, any grade) was 12 (43) n (%), the “TRAE Any” value (Part 1 N = 28, any grade) was 24 (86) n (%) and the “TRAE Decreased appetite” value (Part 1 N = 28, any grade) was 6 (21) n (%). For the same molecule, the “TRAE Dysgeusia” value (Part 1 N = 28, any grade) was 9 (32) n (%), the “TRAE Dyspepsia” value (Part 1 N = 28, any grade) was 2 (7) n (%) and the “TRAE Fatigue” value (Part 1 N = 28, any grade) was 9 (32) n (%). The “TRAE Hypomagnesemia” value (Part 1 N = 28, any grade) was 4 (14) n (%), the “TRAE Leukopenia” value (Part 1 N = 28, any grade) was 3 (11) n (%) and the “TRAE Nausea” value (Part 1 N = 28, any grade) was 8 (29) n (%). For the same molecule, the “TRAE Neutropenia” value (Part 1 N = 28, any grade) was 3 (11) n (%), the “TRAE Thrombocytopenia (including platelet count decreased)” value (Part 1 N = 28, any grade) was 9 (32) n (%) and the “TRAE Vomiting” value (Part 1 N = 28, any grade) was 1 (4) n (%). For the same molecule, the “TRAE Weight decreased” value (Part 1 N = 28, any grade) was 0 n (%), the “TRAE Anemia” value (Part 1 N = 28, grade ≥3) was 8 (29) n (%) and the “TRAE Any” value (Part 1 N = 28, grade ≥3) was 12 (43) n (%). The “TRAE Decreased appetite” value (Part 1 N = 28, grade ≥3) was 0 n (%), the “TRAE Dysgeusia” value (Part 1 N = 28, grade ≥3) was 0 n (%) and the “TRAE Dyspepsia” value (Part 1 N = 28, grade ≥3) was 0 n (%). For the same molecule, the “TRAE Fatigue” value (Part 1 N = 28, grade ≥3) was 2 (7) n (%), the “TRAE Hypomagnesemia” value (Part 1 N = 28, grade ≥3) was 0 n (%) and the “TRAE Leukopenia” value (Part 1 N = 28, grade ≥3) was 0 n (%). The “TRAE Nausea” value (Part 1 N = 28, grade ≥3) was 0 n (%), the “TRAE Neutropenia” value (Part 1 N = 28, grade ≥3) was 1 (4) n (%) and the “TRAE Thrombocytopenia (including platelet count decreased)” value (Part 1 N = 28, grade ≥3) was 6 (21) n (%). For the same molecule, the “TRAE Vomiting” value (Part 1 N = 28, grade ≥3) was 0 n (%), the “TRAE Weight decreased” value (Part 1 N = 28, grade ≥3) was 0 n (%) and the “TRAE Anemia” value [1] was 11 (42) n (%). For the same molecule, the “TRAE Any” value [1] was 21 (81) n (%), the “TRAE Decreased appetite” value [1] was 7 (27) n (%) and the “TRAE Dysgeusia” value [1] was 3 (12) n (%). The “TRAE Dyspepsia” value [1] was 4 (15) n (%), the “TRAE Fatigue” value [1] was 6 (23) n (%) and the “TRAE Hypomagnesemia” value [1] was 1 (4) n (%). The “TRAE Leukopenia” value [1] was 2 (8) n (%), the “TRAE Nausea” value [1] was 9 (35) n (%) and the “TRAE Neutropenia” value [1] was 1 (4) n (%). The “TRAE Thrombocytopenia (including platelet count decreased)” value [1] was 13 (50) n (%), the “TRAE Vomiting” value [1] was 3 (12) n (%) and the “TRAE Weight decreased” value [1] was 3 (12) n (%). The “TRAE Anemia” value [2] was 7 (27) n (%), the “TRAE Any” value [2] was 11 (42) n (%) and the “TRAE Decreased appetite” value [2] was 0 n (%). For the same molecule, the “TRAE Dysgeusia” value [2] was 0 n (%), the “TRAE Dyspepsia” value [2] was 0 n (%) and the “TRAE Fatigue” value [2] was 1 (4) n (%). The “TRAE Hypomagnesemia” value [2] was 0 n (%), the “TRAE Leukopenia” value [2] was 1 (4) n (%) and the “TRAE Nausea” value [2] was 0 n (%). For the same molecule, the “TRAE Neutropenia” value [2] was 1 (4) n (%), the “TRAE Thrombocytopenia (including platelet count decreased)” value [2] was 6 (23) n (%) and the “TRAE Vomiting” value [2] was 0 n (%). The “TRAE Weight decreased” value [2] was 0 n (%), the “TRAE Anemia” value (Total N = 54, any grade) was 23 (43) n (%) and the “TRAE Any” value (Total N = 54, any grade) was 45 (83) n (%). For the same molecule, the “TRAE Decreased appetite” value (Total N = 54, any grade) was 13 (24) n (%), the “TRAE Dysgeusia” value (Total N = 54, any grade) was 12 (22) n (%) and the “TRAE Dyspepsia” value (Total N = 54, any grade) was 6 (11) n (%). For the same molecule, the “TRAE Fatigue” value (Total N = 54, any grade) was 15 (28) n (%), the “TRAE Hypomagnesemia” value (Total N = 54, any grade) was 5 (9) n (%) and the “TRAE Leukopenia” value (Total N = 54, any grade) was 5 (9) n (%). For the same molecule, the “TRAE Nausea” value (Total N = 54, any grade) was 17 (32) n (%), the “TRAE Neutropenia” value (Total N = 54, any grade) was 4 (7) n (%) and the “TRAE Thrombocytopenia (including platelet count decreased)” value (Total N = 54, any grade) was 22 (41) n (%). The “TRAE Vomiting” value (Total N = 54, any grade) was 4 (7) n (%), the “TRAE Weight decreased” value (Total N = 54, any grade) was 3 (6) n (%) and the “TRAE Anemia” value (Total N = 54, grade ≥3) was 15 (28) n (%). For the same molecule, the “TRAE Any” value (Total N = 54, grade ≥3) was 23 (43) n (%), the “TRAE Decreased appetite” value (Total N = 54, grade ≥3) was 0 n (%) and the “TRAE Dysgeusia” value (Total N = 54, grade ≥3) was 0 n (%). The “TRAE Dyspepsia” value (Total N = 54, grade ≥3) was 0 n (%), the “TRAE Fatigue” value (Total N = 54, grade ≥3) was 3 (6) n (%) and the “TRAE Hypomagnesemia” value (Total N = 54, grade ≥3) was 0 n (%). For the same molecule, the “TRAE Leukopenia” value (Total N = 54, grade ≥3) was 1 (2) n (%), the “TRAE Nausea” value (Total N = 54, grade ≥3) was 0 n (%) and the “TRAE Neutropenia” value (Total N = 54, grade ≥3) was 2 (4) n (%). The “TRAE Thrombocytopenia (including platelet count decreased)” value (Total N = 54, grade ≥3) was 12 (22) n (%), the “TRAE Vomiting” value (Total N = 54, grade ≥3) was 0 n (%) and the “TRAE Weight decreased” value (Total N = 54, grade ≥3) was 0 n (%). The “Patients who discontinued treatment due to AEs” value (all 54 patients, 6 patients) was 11%, the “Recommended part 2 dose (RP2D)” value (oral, selected from safety and PK/PD modeling) was 6 mg q.d and the “Grade ≥3 TRAE Anemia” value [3] was 28%. The “Grade ≥3 TRAE Fatigue” value [3] was 6% and the “Grade ≥3 TRAE Neutropenia” value [3] was 4%.
